Source: ChEMBL document CHEMBL4689842, “EUbOPEN Chemogenomics Library wave 1” (2021)

Test system: HEK-293T
Experiment: Multiplex assay against HEK293T;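 as to Population Tubulin-Different-Phenotype (%): share of the cells with healthy nuclei that show this phenotype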
Type: toxicity, cell-based
Settings: human
Procedure, shortened: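 Live cells were stained at seeding with Hoechst33342, BioTracker Green Microtubule Cytoskeleton Dye, MitoTracker Red and Annexin V Alexa Fluor 680. Following compound addition, they were imaged on a CQ1 microscope at 37°C and 5% CO2 and gated by CellPathfinder machine learning into Hoechst high-intensity objects or normal cells, with normal cells split into healthy, pyknosed or fragmented nuclei and pyknosed cells into mitotic or apoptotic. Tubulin, mitochondrial-mass and membrane-permeability phenotypes are per cents of healthy-nucleus cells.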

[1] = 12 h, 1 µM, compound concentration 1 uM, replicate 1
[2] = 12 h, 1 µM, compound concentration 1 uM, replicate 2
[3] = 12 h, 10 µM, compound concentration 10 uM, replicate 1
[4] = 12 h, 10 µM, compound concentration 10 uM, replicate 2
[5] = 24 h, 1 µM, compound concentration 1 uM, replicate 1
[6] = 24 h, 1 µM, compound concentration 1 uM, replicate 2
[7] = 24 h, 10 µM, compound concentration 10 uM, replicate 1
[8] = 24 h, 10 µM, compound concentration 10 uM, replicate 2
[9] = 48 h, 1 µM, compound concentration 1 uM, replicate 1
[10] = 48 h, 1 µM, compound concentration 1 uM, replicate 2
[11] = 48 h, 10 µM, compound concentration 10 uM, replicate 1
[12] = 48 h, 10 µM, compound concentration 10 uM, replicate 2

With `CN(C)CC#Cc1ccc(OCCCc2sc(N3CCc4cccc(C(=O)Nc5nc6ccccc6s5)c4C3)nc2C(=O)O)c(F)c1` [A-1155463] as the compound, how does the “Population Apoptotic (%)” value [1] read?
Its value is 33%.

And the “Population Fragmented Nuclei (%)” value [1]?
Its value is 12%.

And the “Population Healthy Nuclei (%)” value [1]?
Its value is 42%.

And the “Population Hoechst High Intensity Objects (%)” value [1]?
The value was 11%.

What about the “Population Membrane Permeable-Phenotype (%)” value [1] of the same compound?
Its value is 2%.

What about the “Population Mitochondria Different-Phenotype (%)” value [1] of the same compound?
The value was 68%.

And the “Population Mitotic Cells (%)” value [1]?
The value was 66%.

And the “Population Normal (%)” value [1]?
The value was 88%.

What about the “Population Pyknosed Nuclei (%)” value [1] of the same compound?
Its value is 45%.

And the “Population Tubulin-Different-Phenotype (%)” value [1]?
Its value is 40%.

What about the “Total Cell Count” value [1] of the same compound?
Its value is 278.

And the “Population Apoptotic (%)” value [2]?
The value was 15%.

And the “Population Fragmented Nuclei (%)” value [2]?
The value was 4%.

And the “Population Healthy Nuclei (%)” value [2]?
Its value is 44%.

What about the “Population Hoechst High Intensity Objects (%)” value [2] of the same compound?
Its value is 3%.

What about the “Population Membrane Permeable-Phenotype (%)” value [2] of the same compound?
The value was 6%.

And the “Population Mitochondria Different-Phenotype (%)” value [2]?
Its value is 17%.

What about the “Population Mitotic Cells (%)” value [2] of the same compound?
The value was 84%.

And the “Population Normal (%)” value [2]?
The value was 96%.

And the “Population Pyknosed Nuclei (%)” value [2]?
The value was 50%.

And the “Population Tubulin-Different-Phenotype (%)” value [2]?
The value was 17%.

What about the “Total Cell Count” value [2] of the same compound?
Its value is 177.

What about the “Population Apoptotic (%)” value [3] of the same compound?
The value was 40%.

And the “Population Fragmented Nuclei (%)” value [3]?
Its value is 8%.

What about the “Population Healthy Nuclei (%)” value [3] of the same compound?
Its value is 41%.

And the “Population Hoechst High Intensity Objects (%)” value [3]?
Its value is 10%.

What about the “Population Membrane Permeable-Phenotype (%)” value [3] of the same compound?
The value was 13%.

What about the “Population Mitochondria Different-Phenotype (%)” value [3] of the same compound?
Its value is 63%.

And the “Population Mitotic Cells (%)” value [3]?
The value was 59%.

And the “Population Normal (%)” value [3]?
The value was 89%.

And the “Population Pyknosed Nuclei (%)” value [3]?
Its value is 49%.

And the “Population Tubulin-Different-Phenotype (%)” value [3]?
Its value is 64%.

And the “Total Cell Count” value [3]?
Its value is 288.

And the “Population Apoptotic (%)” value [4]?
Its value is 18%.

What about the “Population Fragmented Nuclei (%)” value [4] of the same compound?
The value was 20%.

And the “Population Healthy Nuclei (%)” value [4]?
The value was 39%.

What about the “Population Hoechst High Intensity Objects (%)” value [4] of the same compound?
Its value is 7%.

And the “Population Membrane Permeable-Phenotype (%)” value [4]?
The value was 10%.

What about the “Population Mitochondria Different-Phenotype (%)” value [4] of the same compound?
The value was 17%.

What about the “Population Mitotic Cells (%)” value [4] of the same compound?
Its value is 81%.

What about the “Population Normal (%)” value [4] of the same compound?
The value was 92%.

And the “Population Pyknosed Nuclei (%)” value [4]?
The value was 39%.

And the “Population Tubulin-Different-Phenotype (%)” value [4]?
The value was 26%.

And the “Total Cell Count” value [4]?
The value was 263.

And the “Population Apoptotic (%)” value [5]?
The value was 48%.

And the “Population Fragmented Nuclei (%)” value [5]?
The value was 11%.

And the “Population Healthy Nuclei (%)” value [5]?
The value was 38%.

And the “Population Hoechst High Intensity Objects (%)” value [5]?
The value was 14%.

And the “Population Membrane Permeable-Phenotype (%)” value [5]?
Its value is 4%.

What about the “Population Mitochondria Different-Phenotype (%)” value [5] of the same compound?
The value was 54%.

What about the “Population Mitotic Cells (%)” value [5] of the same compound?
Its value is 51%.

What about the “Population Normal (%)” value [5] of the same compound?
The value was 85%.

What about the “Population Pyknosed Nuclei (%)” value [5] of the same compound?
Its value is 50%.

And the “Population Tubulin-Different-Phenotype (%)” value [5]?
The value was 37%.

What about the “Total Cell Count” value [5] of the same compound?
Its value is 286.

What about the “Population Apoptotic (%)” value [6] of the same compound?
The value was 10%.

And the “Population Fragmented Nuclei (%)” value [6]?
The value was 4%.

And the “Population Healthy Nuclei (%)” value [6]?
Its value is 56%.

What about the “Population Hoechst High Intensity Objects (%)” value [6] of the same compound?
Its value is 2%.

What about the “Population Membrane Permeable-Phenotype (%)” value [6] of the same compound?
Its value is 17%.

And the “Population Mitochondria Different-Phenotype (%)” value [6]?
The value was 7%.

What about the “Population Mitotic Cells (%)” value [6] of the same compound?
Its value is 89%.

What about the “Population Normal (%)” value [6] of the same compound?
Its value is 97%.

And the “Population Pyknosed Nuclei (%)” value [6]?
The value was 39%.

What about the “Population Tubulin-Different-Phenotype (%)” value [6] of the same compound?
Its value is 24%.

And the “Total Cell Count” value [6]?
Its value is 220.

What about the “Population Apoptotic (%)” value [7] of the same compound?
The value was 42%.

And the “Population Fragmented Nuclei (%)” value [7]?
The value was 12%.

What about the “Population Healthy Nuclei (%)” value [7] of the same compound?
Its value is 43%.

And the “Population Hoechst High Intensity Objects (%)” value [7]?
The value was 10%.

And the “Population Membrane Permeable-Phenotype (%)” value [7]?
Its value is 14%.

And the “Population Mitochondria Different-Phenotype (%)” value [7]?
The value was 35%.

What about the “Population Mitotic Cells (%)” value [7] of the same compound?
Its value is 57%.

And the “Population Normal (%)” value [7]?
Its value is 89%.

What about the “Population Pyknosed Nuclei (%)” value [7] of the same compound?
Its value is 44%.

And the “Population Tubulin-Different-Phenotype (%)” value [7]?
Its value is 54%.

What about the “Total Cell Count” value [7] of the same compound?
Its value is 298.

And the “Population Apoptotic (%)” value [8]?
The value was 24%.

And the “Population Fragmented Nuclei (%)” value [8]?
The value was 19%.

And the “Population Healthy Nuclei (%)” value [8]?
Its value is 52%.

And the “Population Hoechst High Intensity Objects (%)” value [8]?
The value was 3%.

And the “Population Membrane Permeable-Phenotype (%)” value [8]?
Its value is 20%.

And the “Population Mitochondria Different-Phenotype (%)” value [8]?
The value was 13%.

And the “Population Mitotic Cells (%)” value [8]?
The value was 75%.

And the “Population Normal (%)” value [8]?
Its value is 96%.

And the “Population Pyknosed Nuclei (%)” value [8]?
Its value is 28%.

And the “Population Tubulin-Different-Phenotype (%)” value [8]?
Its value is 48%.

And the “Total Cell Count” value [8]?
Its value is 287.

What about the “Population Apoptotic (%)” value [9] of the same compound?
The value was 33%.

What about the “Population Fragmented Nuclei (%)” value [9] of the same compound?
The value was 16%.

And the “Population Healthy Nuclei (%)” value [9]?
The value was 35%.

What about the “Population Hoechst High Intensity Objects (%)” value [9] of the same compound?
The value was 17%.

And the “Population Membrane Permeable-Phenotype (%)” value [9]?
Its value is 9%.

What about the “Population Mitochondria Different-Phenotype (%)” value [9] of the same compound?
Its value is 30%.

What about the “Population Mitotic Cells (%)” value [9] of the same compound?
Its value is 66%.

What about the “Population Normal (%)” value [9] of the same compound?
Its value is 82%.

What about the “Population Pyknosed Nuclei (%)” value [9] of the same compound?
The value was 48%.

What about the “Population Tubulin-Different-Phenotype (%)” value [9] of the same compound?
Its value is 37%.

And the “Total Cell Count” value [9]?
Its value is 322.

What about the “Population Apoptotic (%)” value [10] of the same compound?
Its value is 5%.

And the “Population Fragmented Nuclei (%)” value [10]?
Its value is 7%.

What about the “Population Healthy Nuclei (%)” value [10] of the same compound?
Its value is 78%.

And the “Population Hoechst High Intensity Objects (%)” value [10]?
The value was 4%.

And the “Population Membrane Permeable-Phenotype (%)” value [10]?
Its value is 19%.

What about the “Population Mitochondria Different-Phenotype (%)” value [10] of the same compound?
The value was 4%.

And the “Population Mitotic Cells (%)” value [10]?
Its value is 94%.

What about the “Population Normal (%)” value [10] of the same compound?
The value was 95%.

What about the “Population Pyknosed Nuclei (%)” value [10] of the same compound?
Its value is 13%.

What about the “Population Tubulin-Different-Phenotype (%)” value [10] of the same compound?
Its value is 26%.

What about the “Total Cell Count” value [10] of the same compound?
The value was 397.

And the “Population Apoptotic (%)” value [11]?
Its value is 40%.

And the “Population Fragmented Nuclei (%)” value [11]?
Its value is 15%.

And the “Population Healthy Nuclei (%)” value [11]?
The value was 56%.

What about the “Population Hoechst High Intensity Objects (%)” value [11] of the same compound?
The value was 11%.

And the “Population Membrane Permeable-Phenotype (%)” value [11]?
Its value is 30%.

And the “Population Mitochondria Different-Phenotype (%)” value [11]?
The value was 13%.

What about the “Population Mitotic Cells (%)” value [11] of the same compound?
The value was 59%.

What about the “Population Normal (%)” value [11] of the same compound?
The value was 88%.

What about the “Population Pyknosed Nuclei (%)” value [11] of the same compound?
Its value is 28%.

And the “Population Tubulin-Different-Phenotype (%)” value [11]?
The value was 52%.

And the “Total Cell Count” value [11]?
The value was 390.

And the “Population Apoptotic (%)” value [12]?
The value was 8%.

And the “Population Healthy Nuclei (%)” value [12]?
Its value is 65%.

And the “Population Hoechst High Intensity Objects (%)” value [12]?
Its value is 3%.

And the “Population Membrane Permeable-Phenotype (%)” value [12]?
Its value is 43%.

What about the “Population Mitochondria Different-Phenotype (%)” value [12] of the same compound?
Its value is 2%.

What about the “Population Mitotic Cells (%)” value [12] of the same compound?
The value was 91%.

And the “Population Normal (%)” value [12]?
Its value is 96%.

And the “Population Pyknosed Nuclei (%)” value [12]?
Its value is 19%.

What about the “Population Tubulin-Different-Phenotype (%)” value [12] of the same compound?
The value was 48%.

What about the “Total Cell Count” value [12] of the same compound?
The value was 365.
